Assay results taken from ChEMBL document CHEMBL4406897 (Bioorg Med Chem, 2019).
pIC50, pKi: −log10 of the molar value.

Columns and labels:
Vero = test: Cytotoxicity against African green monkey Vero cells by sulforhodamine B assay; format: cell-based; details: Chlorocebus sabaeus
Plasmodium falciparum [1] = test: (§1) Antimalarial activity against Plasmodium falciparum TM4/8.2 infected in human erythrocytes assessed as reduction in [3H]-hypoxanthine incorporation pretreated for 24 hrs followed by [3H]-hypoxanthine addition measured after 18 hrs by liquid scintillation counting method; format: functional, organism-based
Plasmodium falciparum [2] = test: as §1, with “against pyrimethamine-resistant” for “against”, “V1/S expressing Dihydrofolate reductase N51I/C59R/S108N/I164L mutant” for “TM4/8.2”, “18” for “24”, “24” for “18”; format: functional, organism-based
In short: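 P. falciparum V1/S kept in continuous culture in human erythrocytes at 37 °C under 3% CO2. Growth inhibition was read as [3H]-hypoxanthine incorporation.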

Dihydrofolate reductase [3] = target: T1, Dihydrofolate reductase (Homo sapiens, UniProt P00374); test: Inhibition of human dihydrofolate reductase using dihydrofolate as substrate in presence of NADPH by UV-vis spectrophotometry analysis; details: for pKi: read-out: Ki
T1 sequence (P00374 whole entry): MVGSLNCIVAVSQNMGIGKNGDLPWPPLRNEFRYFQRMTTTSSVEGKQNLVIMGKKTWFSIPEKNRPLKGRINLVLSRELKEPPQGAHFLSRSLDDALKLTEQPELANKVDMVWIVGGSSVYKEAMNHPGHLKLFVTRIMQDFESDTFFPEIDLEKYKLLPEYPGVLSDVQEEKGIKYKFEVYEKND

[4] = Competitive inhibition of Plasmodium falciparum dihydrofolate reductase N51I/C59R/S108N/I164L quadruple mutant expressed in Escherichia coli BL21(DE3)pLysS using dihydrofolate as substrate in presence of NADPH by UV-vis spectrophotometry analysis
In short: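 Quadruple-mutant PfDHFR expressed from a pET plasmid in E. coli BL21(DE3)pLysS, induced with 0.4 mM IPTG at 20 °C for 20 h. Cells lysed by French press at 18,000 psi. Enzyme purified on methotrexate-Sepharose in 20 mM potassium phosphate pH 7.0 with 50 mM KCl, 10 mM DTT, 0.1 mM EDTA and 20% glycerol. Activity read spectrophotometrically at 25 °C. Ki measured in microplate format, assuming competitive inhibition.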

[5] = Competitive inhibition of wild type Plasmodium falciparum dihydrofolate reductase expressed in Escherichia coli BL21(DE3)pLysS using dihydrofolate as substrate in presence of NADPH by UV-vis spectrophotometry analysis
In short: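 Wild-type PfDHFR expressed from pET plasmid after 0.4 mM IPTG induction at 20 °C for 20 h. Cells lysed by French press at 18,000 psi. Enzyme purified on methotrexate-Sepharose in 20 mM potassium phosphate pH 7.0 with 0.1 mM EDTA, 10 mM DTT, 50 mM KCl and 20% glycerol. Activity read spectrophotometrically at 25 °C. Ki measured in microplate format, assuming competitive inhibition.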

Plasmodium falciparum [6] = test: Ratio of compound IC50 to pyrimethamine IC50 for antimalarial activity against Plasmodium falciparum TM4/8.2 infected in human erythrocytes; format: functional
dihydrofolate reductase [7] = test: Selectivity ratio of Ki for human dihydrofolate reductase to Ki for wild type Plasmodium falciparum TM4/8.2 dihydrofolate reductase; format: toxicity; details: read-out: Ratio Ki
[8] = Selectivity ratio of IC50 for African green monkey Vero cells to IC50 for Plasmodium falciparum TM4/8.2 infected in human erythrocytes; format: toxicity, cell-based; details: read-out: Ratio IC50
dihydrofolate reductase [9] = test: Selectivity ratio of Ki for human dihydrofolate reductase to Ki for Plasmodium falciparum dihydrofolate reductase N51I/C59R/S108N/I164L quadruple mutant; format: toxicity; details: read-out: Ratio Ki
[10] = Selectivity ratio of IC50 for African green monkey Vero cells to IC50 for Plasmodium falciparum V1/S infected in human erythrocytes; format: toxicity, cell-based; details: read-out: Ratio IC50
Plasmodium falciparum [11] = test: Ratio of compound IC50 to pyrimethamine IC50 for antimalarial activity against Plasmodium falciparum V1/S infected in human erythrocytes; format: functional

With Cl.Nc1nc(N)c(-c2ccccc2)c(CCc2ccccc2OCCCc2ccccc2)n1 the pIC50 (Vero) was 5.30, the pIC50 (Plasmodium falciparum [1]) was 5.17 and the pIC50 (Plasmodium falciparum [2]) was 5.21. For the same molecule, the pKi (Dihydrofolate reductase [3]) was 7.56.
With Cl.Nc1nc(N)c(-c2cccc(Cl)c2)c(COc2cccc(OCCCC(=O)O)c2)n1 the pIC50 (Vero) was < 4.00, the pIC50 (Plasmodium falciparum [1]) was 5.74 and the pIC50 (Plasmodium falciparum [2]) was 5.21. For the same molecule, the pKi (Dihydrofolate reductase [3]) was 7.13.
Cl.Nc1nc(N)c(-c2cccc(Cl)c2)c(CCCCOc2ccccc2)n1 showed a pIC50 (Vero) of 5.29, a pIC50 (Plasmodium falciparum [1]) of 6.47 and a pKi [4] of 8.83. The pIC50 (Plasmodium falciparum [2]) was 5.16 and the pKi (Dihydrofolate reductase [3]) was 7.89.
Cl.Nc1nc(N)c(-c2cccc(Cl)c2)c(CCCOc2ccccc2)n1 gave a pIC50 (Vero) of 6.33, a pIC50 (Plasmodium falciparum [1]) of 6.77 and a pKi [5] of 9.62. The pKi [4] was 8.94, the “Ratio IC50” value (Plasmodium falciparum [6]) was 2.13 and the selectivity ratio (dihydrofolate reductase [7]) was 36.3. It also gave a pIC50 (Plasmodium falciparum [2]) of 5.47, a selectivity ratio [8] of 2.76 and a pKi (Dihydrofolate reductase [3]) of 8.06. The selectivity ratio (dihydrofolate reductase [9]) was 7.52, the selectivity ratio [10] was 0.14 and the “Ratio IC50” value (Plasmodium falciparum [11]) was 0.03.
In the case of Cl.Nc1nc(N)c(-c2cccc(Cl)c2)c(CCCOc2cccc(OCCCC(=O)O)c2)n1, the pIC50 (Vero) was < 5.00, the pIC50 (Plasmodium falciparum [1]) was 7.31 and the pKi [4] was 9.01. It also gave a pIC50 (Plasmodium falciparum [2]) of 6.36 and a pKi (Dihydrofolate reductase [3]) of 7.71.
Work on Cl.Nc1nc(N)c(-c2ccccc2)c(CCCCOc2ccccc2)n1 yielded a pIC50 (Vero) of 4.81, a pIC50 (Plasmodium falciparum [1]) of 6.44 and a pKi [4] of 8.76. For the same molecule, the pIC50 (Plasmodium falciparum [2]) was 4.95 and the pKi (Dihydrofolate reductase [3]) was 7.31.
For Cl.Nc1nc(N)c(-c2ccccc2)c(CCCCOc2cccc(OCC(=O)O)c2)n1, the pIC50 (Vero) was < 6.00, the pIC50 (Plasmodium falciparum [1]) was 7.24 and the pKi [5] was 9.30. The pKi [4] was 8.98, the “Ratio IC50” value (Plasmodium falciparum [6]) was 0.73 and the selectivity ratio (dihydrofolate reductase [7]) was 91.9. The pIC50 (Plasmodium falciparum [2]) was < 6.00, the selectivity ratio [8] was > 17.2 and the pKi (Dihydrofolate reductase [3]) was 7.34. For the same molecule, the selectivity ratio (dihydrofolate reductase [9]) was 44.2 and the “Ratio IC50” value (Plasmodium falciparum [11]) was 0.01.
For Cl.Nc1nc(N)c(-c2ccccc2)c(CCCOc2cccc(OCCCC(=O)O)c2)n1, the pIC50 (Vero) was < 4.60, the pIC50 (Plasmodium falciparum [1]) was 7.28 and the pKi [4] was 8.90. It also gave a pIC50 (Plasmodium falciparum [2]) of 6.27 and a pKi (Dihydrofolate reductase [3]) of 7.54.
For Cl.Nc1nc(N)c(-c2cccc(Cl)c2)c(CCCCOc2cccc(OCCCC(=O)O)c2)n1, the pIC50 (Vero) was < 4.00, the pIC50 (Plasmodium falciparum [1]) was 7.29 and the pKi [4] was 9.03. For the same molecule, the pIC50 (Plasmodium falciparum [2]) was 5.52 and the pKi (Dihydrofolate reductase [3]) was 7.66.
In the case of Cl.Nc1nc(N)c(-c2cccc(Cl)c2)c(CCc2ccccc2OCCCc2ccccc2)n1, the pIC50 (Vero) was 6.19, the pIC50 (Plasmodium falciparum [1]) was 5.20 and the pIC50 (Plasmodium falciparum [2]) was 5.26. For the same molecule, the Ki (Dihydrofolate reductase [3]) was “Active”.
With Cl.Nc1nc(N)c(-c2cccc(Cl)c2)c(CCCCOc2cccc(OCC(=O)O)c2)n1 the pIC50 (Vero) was < 4.30, the pIC50 (Plasmodium falciparum [1]) was 7.37 and the pKi [4] was 9.14. The pIC50 (Plasmodium falciparum [2]) was 5.85 and the pKi (Dihydrofolate reductase [3]) was 7.87.
With Cl.Nc1nc(N)c(-c2ccccc2)c(CCCOc2cccc(OCC(=O)O)c2)n1 the pIC50 (Vero) was < 5.00, the pIC50 (Plasmodium falciparum [1]) was 7.15 and the pKi [4] was 9.30. For the same molecule, the pIC50 (Plasmodium falciparum [2]) was 5.57 and the pKi (Dihydrofolate reductase [3]) was 7.74.
For Cl.Nc1nc(N)c(-c2cccc(Cl)c2)c(CCCOc2cccc(OCC(=O)O)c2)n1, the pIC50 (Vero) was < 4.30, the pIC50 (Plasmodium falciparum [1]) was 7.32 and the pKi [4] was 9.39. It also gave a pIC50 (Plasmodium falciparum [2]) of 6.37 and a pKi (Dihydrofolate reductase [3]) of 7.87.
With CCc1nc(N)nc(N)c1-c1ccc(Cl)cc1 [PYRIMETHAMINE] the pKi [5] was 9.22, the pKi [4] was 6.41 and the pIC50 (Plasmodium falciparum [2]) was < 4.00.
For Cl.Nc1nc(N)c(-c2ccccc2)c(COc2cccc(OCCCC(=O)O)c2)n1, the pIC50 (Vero) was < 4.30, the pIC50 (Plasmodium falciparum [1]) was 5.28 and the pIC50 (Plasmodium falciparum [2]) was 4.51. For the same molecule, the pKi (Dihydrofolate reductase [3]) was 6.26.
Work on CCOC(=O)CCCOc1ccccc1CCc1nc(N)nc(N)c1-c1cccc(Cl)c1 yielded a pIC50 (Vero) of 5.09, a pIC50 (Plasmodium falciparum [1]) of 6.15 and a pIC50 (Plasmodium falciparum [2]) of 5.28. For the same molecule, the pKi (Dihydrofolate reductase [3]) was 7.63.
For Cl.Nc1nc(N)c(-c2ccccc2)c(COc2cccc(OCC(=O)O)c2)n1, the pIC50 (Vero) was < 4.00, the pIC50 (Plasmodium falciparum [1]) was 4.28 and the pIC50 (Plasmodium falciparum [2]) was < 4.00. It also gave a pKi (Dihydrofolate reductase [3]) of 6.29.
For CCOC(=O)CCCOc1ccccc1CCc1nc(N)nc(N)c1-c1ccccc1.Cl, the pIC50 (Vero) was < 5.00, the pIC50 (Plasmodium falciparum [1]) was 5.90 and the pIC50 (Plasmodium falciparum [2]) was < 5.00. The pKi (Dihydrofolate reductase [3]) was 7.49.
With Cl.Nc1nc(N)c(-c2cccc(Cl)c2)c(CCCCCOc2ccccc2)n1 the pIC50 (Vero) was 5.14, the pIC50 (Plasmodium falciparum [1]) was 6.37 and the pKi [4] was 8.49. For the same molecule, the pIC50 (Plasmodium falciparum [2]) was 5.04 and the pKi (Dihydrofolate reductase [3]) was 7.73.
For Cl.Nc1nc(N)c(-c2ccccc2)c(CCCCCOc2ccccc2)n1, the pIC50 (Vero) was 5.10, the pIC50 (Plasmodium falciparum [1]) was 6.42 and the pKi [5] was 9.52. The pKi [4] was 8.44, the “Ratio IC50” value (Plasmodium falciparum [6]) was 4.75 and the selectivity ratio (dihydrofolate reductase [7]) was 110. The pIC50 (Plasmodium falciparum [2]) was 5.10, the selectivity ratio [8] was 20.8 and the pKi (Dihydrofolate reductase [3]) was 7.48. The selectivity ratio (dihydrofolate reductase [9]) was 9.11, the selectivity ratio [10] was 1 and the “Ratio IC50” value (Plasmodium falciparum [11]) was 0.08.
In the case of Cl.Nc1nc(N)c(-c2ccccc2)c(CCCCOc2cccc(OCCCC(=O)O)c2)n1, the pIC50 (Vero) was < 4.00, the pIC50 (Plasmodium falciparum [1]) was 7.15 and the pKi [4] was 8.91. For the same molecule, the pIC50 (Plasmodium falciparum [2]) was 5.41 and the pKi (Dihydrofolate reductase [3]) was 7.46.
Molecule Cl.Nc1nc(N)c(-c2ccccc2)c(CCCOc2ccccc2)n1 has a pIC50 (Vero) of 5.86, a pIC50 (Plasmodium falciparum [1]) of 6.89 and a pKi [4] of 8.86. The pIC50 (Plasmodium falciparum [2]) was 4.82 and the pKi (Dihydrofolate reductase [3]) was 7.90.
With Cl.Nc1nc(N)c(-c2cccc(Cl)c2)c(COc2cccc(OCC(=O)O)c2)n1 the pIC50 (Vero) was < 5.00, the pIC50 (Plasmodium falciparum [1]) was 5.22 and the pIC50 (Plasmodium falciparum [2]) was 4.94. The pKi (Dihydrofolate reductase [3]) was 7.28.
Cl.Nc1nc(N)c(-c2ccccc2)c(CCc2ccccc2OCc2ccccc2)n1 showed a pIC50 (Vero) of 5.73, a pIC50 (Plasmodium falciparum [1]) of 6.19 and a pIC50 (Plasmodium falciparum [2]) of 5.36. For the same molecule, the pKi (Dihydrofolate reductase [3]) was 7.66.
Molecule Cl.Nc1nc(N)c(-c2cccc(Cl)c2)c(CCc2ccccc2OCc2ccccc2)n1 has a pIC50 (Vero) of 6.40, a pIC50 (Plasmodium falciparum [1]) of 5.71 and a pKi [4] of 8.51. For the same molecule, the pIC50 (Plasmodium falciparum [2]) was 5.32 and the pKi (Dihydrofolate reductase [3]) was 7.84.
With CCc1nc(N)nc(N)c1-c1ccccc1 the pIC50 (Plasmodium falciparum [1]) was 6.14, the pIC50 (Plasmodium falciparum [2]) was < 4.30 and the pKi (Dihydrofolate reductase [3]) was 7.98.
